ChEMBL document CHEMBL1629517, “Molecular properties prediction, synthesis and antimicrobial activity of some newer oxadiazole derivatives” (2010)
≈ marks a conversion by molar mass, not a printed value.

Assays:
Candida albicans [1] = test: Antifungal activity against Candida albicans at 100 ug/ml after 48 hrs by agar diffusion method; type: functional; conditions: read-out: IZ
Summary of the method: (§1)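 Agar well diffusion on Sabouraud agar (peptone 1 g, D-glucose 4 g, agar 2 g per 100 ml water, pH 5.7). Plates were lawned with a saline suspension of spores, excess was decanted, and plates were dried 1 h at 37 °C. Compounds in DMSO went into punched wells, and inhibition zones were measured against controls, with voriconazole as standard.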

Escherichia coli [2] = test: Antibacterial activity against Escherichia coli ATCC 25922 at 200 ug/ml after 24 hrs by disc-diffusion method; type: functional; conditions: ATCC 25922, 24 h, read-out: IZ
Bacillus subtilis [3] = test: Antibacterial activity against Bacillus subtilis ATCC 6633 at 100 ug/ml after 24 hrs by disc-diffusion method; type: functional; conditions: ATCC 6633, 24 h, read-out: IZ
Escherichia coli [4] = test: Antibacterial activity against Escherichia coli ATCC 25922 at 100 ug/ml after 24 hrs by disc-diffusion method; type: functional; conditions: ATCC 25922, 24 h, read-out: IZ
Bacillus subtilis [5] = test: Antibacterial activity against Bacillus subtilis ATCC 6633 after 18 to 24 hrs; type: functional
Bacillus subtilis [6] = test: Antibacterial activity against Bacillus subtilis ATCC 6633 after 24 hrs by broth dilution technique; type: functional; conditions: ATCC 6633, 24 h
Summary of the method: (§2)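 MIC by broth dilution: nutrient broth containing logarithmic two-fold serial dilutions of compound was inoculated with about 5 × 10⁵ c.f.u. of actively dividing bacteria.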

Bacillus subtilis [7] = test: Antibacterial activity against Bacillus subtilis ATCC 6633 at 200 ug/ml after 24 hrs by disc-diffusion method; type: functional; conditions: ATCC 6633, 24 h, read-out: IZ
Aspergillus niger [8] = test: Antifungal activity against Aspergillus niger at 200 ug/ml after 48 hrs by agar diffusion method; type: functional; conditions: read-out: IZ; summary of the method: as §1
Candida albicans [9] = test: Antifungal activity against Candida albicans at 200 ug/ml after 48 hrs by agar diffusion method; type: functional; conditions: read-out: IZ; summary of the method: as §1
Pseudomonas aeruginosa [10] = test: Antibacterial activity against Pseudomonas aeruginosa ATCC 27853 at 100 ug/ml after 24 hrs by disc-diffusion method; type: functional; conditions: ATCC 27853, 24 h, read-out: IZ
Aspergillus niger [11] = test: Antifungal activity against Aspergillus niger at 100 ug/ml after 3 to 4 days by agar diffusion method; conditions: read-out: IZ
Staphylococcus aureus [12] = test: Antibacterial activity against Staphylococcus aureus ATCC 25923 after 24 hrs by broth dilution technique; type: functional; conditions: ATCC 25923, 24 h; summary of the method: as §2
Candida albicans [13] = test: Antifungal activity against Candida albicans after 48 hrs; type: functional
Pseudomonas aeruginosa [14] = test: Antibacterial activity against Pseudomonas aeruginosa ATCC 27853 at 200 ug/ml after 24 hrs by disc-diffusion method; type: functional; conditions: ATCC 27853, 24 h, read-out: IZ
Staphylococcus aureus [15] = test: Antibacterial activity against Staphylococcus aureus ATCC 25923 after 18 to 24 hrs; type: functional
Pseudomonas aeruginosa [16] = test: Antibacterial activity against Pseudomonas aeruginosa ATCC 27853 after 24 hrs by broth dilution technique; type: functional; conditions: ATCC 27853, 24 h; summary of the method: as §2
Aspergillus niger [17] = test: Antifungal activity against Aspergillus niger after 48 hrs; type: functional
Staphylococcus aureus [18] = test: Antibacterial activity against Staphylococcus aureus ATCC 25923 at 200 ug/ml after 24 hrs by disc-diffusion method; type: functional; conditions: ATCC 25923, 24 h, read-out: IZ
Staphylococcus aureus [19] = test: Antibacterial activity against Staphylococcus aureus ATCC 25923 at 100 ug/ml after 24 hrs by disc-diffusion method; type: functional; conditions: ATCC 25923, 24 h, read-out: IZ
Escherichia coli [20] = test: Antibacterial activity against Escherichia coli ATCC 25922 after 18 to 24 hrs; type: functional
Escherichia coli [21] = test: Antibacterial activity against Escherichia coli ATCC 25922 after 24 hrs by broth dilution technique; type: functional; conditions: ATCC 25922, 24 h; summary of the method: as §2
Pseudomonas aeruginosa [22] = test: Antibacterial activity against Pseudomonas aeruginosa ATCC 27853 after 18 to 24 hrs; type: functional

Compound	zone of inhibition at 100 µg/mL (Candida albicans [1])	zone of inhibition at 200 µg/mL (Escherichia coli [2])	zone of inhibition at 100 µg/mL (Bacillus subtilis [3])	zone of inhibition at 100 µg/mL (Escherichia coli [4])	MBC (Bacillus subtilis [5])	MIC (Bacillus subtilis [6])	zone of inhibition at 200 µg/mL (Bacillus subtilis [7])	zone of inhibition at 200 µg/mL (Aspergillus niger [8])	zone of inhibition at 200 µg/mL (Candida albicans [9])	zone of inhibition at 100 µg/mL (Pseudomonas aeruginosa [10])	zone of inhibition at 100 µg/mL (Aspergillus niger [11])	MIC (Staphylococcus aureus [12])	MFC (Candida albicans [13])	MIC (Candida albicans [13])	zone of inhibition at 200 µg/mL (Pseudomonas aeruginosa [14])	MBC (Staphylococcus aureus [15])	MIC (Pseudomonas aeruginosa [16])	MFC (Aspergillus niger [17])	MIC (Aspergillus niger [17])	zone of inhibition at 200 µg/mL (Staphylococcus aureus [18])	further results
COc1cc(/C=C/C(=O)c2ccc(O)cc2)ccc1OCc1nnc(COc2ccccc2)o1	17 mm	22 mm	14 mm	20 mm	25 µg/mL (≈ 54.5 µM)	12.5 µg/mL (≈ 27.3 µM)	16 mm	24 mm	19 mm	25 mm	22 mm	6 µg/mL (≈ 13.1 µM)	25 µg/mL (≈ 54.5 µM)	12.5 µg/mL (≈ 27.3 µM)	27 mm	12.5 µg/mL (≈ 27.3 µM)	12.5 µg/mL (≈ 27.3 µM)	12.5 µg/mL (≈ 27.3 µM)	6 µg/mL (≈ 13.1 µM)	18 mm	zone of inhibition at 100 µg/mL (Staphylococcus aureus [19]): 17 mm; MBC (Escherichia coli [20]): 12.5 µg/mL (≈ 27.3 µM); MIC (Escherichia coli [21]): 6 µg/mL (≈ 13.1 µM); MBC (Pseudomonas aeruginosa [22]): 25 µg/mL (≈ 54.5 µM)
COc1cc(/C=C/C(=O)c2ccc(O)cc2)ccc1OCc1nnc(-c2ccccc2)o1	16 mm	23 mm	13 mm	21 mm	25 µg/mL (≈ 58.4 µM)	12.5 µg/mL (≈ 29.2 µM)	15 mm	24 mm	18 mm	25 mm	22 mm	25 µg/mL (≈ 58.4 µM)	25 µg/mL (≈ 58.4 µM)	12.5 µg/mL (≈ 29.2 µM)	27 mm	50 µg/mL (≈ 117 µM)	25 µg/mL (≈ 58.4 µM)	50 µg/mL (≈ 117 µM)	25 µg/mL (≈ 58.4 µM)	18 mm	zone of inhibition at 100 µg/mL (Staphylococcus aureus [19]): 17 mm; MBC (Escherichia coli [20]): 50 µg/mL (≈ 117 µM); MIC (Escherichia coli [21]): 12.5 µg/mL (≈ 29.2 µM); MBC (Pseudomonas aeruginosa [22]): 50 µg/mL (≈ 117 µM)
COc1cc(/C=C/C(=O)c2ccccc2)ccc1OCc1nnc(-c2ccccc2)o1	16 mm	20 mm	13 mm	19 mm	50 µg/mL (≈ 121 µM)	25 µg/mL (≈ 60.6 µM)	14 mm	25 mm	18 mm	23 mm	21 mm	12.5 µg/mL (≈ 30.3 µM)	25 µg/mL (≈ 60.6 µM)	12.5 µg/mL (≈ 30.3 µM)	25 mm	50 µg/mL (≈ 121 µM)	25 µg/mL (≈ 60.6 µM)	25 µg/mL (≈ 60.6 µM)	12.5 µg/mL (≈ 30.3 µM)	18 mm	zone of inhibition at 100 µg/mL (Staphylococcus aureus [19]): 16 mm; MBC (Escherichia coli [20]): 25 µg/mL (≈ 60.6 µM); MIC (Escherichia coli [21]): 12.5 µg/mL (≈ 30.3 µM); MBC (Pseudomonas aeruginosa [22]): 50 µg/mL (≈ 121 µM)
COc1ccc(C(=O)/C=C/c2ccc(OCc3nnc(-c4ccc(C)cc4)o3)c(OC)c2)cc1	16 mm	21 mm	12 mm	19 mm	25 µg/mL (≈ 54.8 µM)	12.5 µg/mL (≈ 27.4 µM)	14 mm	23 mm	18 mm	23 mm	20 mm	12.5 µg/mL (≈ 27.4 µM)	25 µg/mL (≈ 54.8 µM)	12.5 µg/mL (≈ 27.4 µM)	24 mm	25 µg/mL (≈ 54.8 µM)	12.5 µg/mL (≈ 27.4 µM)	25 µg/mL (≈ 54.8 µM)	12.5 µg/mL (≈ 27.4 µM)	17 mm	zone of inhibition at 100 µg/mL (Staphylococcus aureus [19]): 15 mm; MBC (Escherichia coli [20]): 25 µg/mL (≈ 54.8 µM); MIC (Escherichia coli [21]): 6 µg/mL (≈ 13.1 µM); MBC (Pseudomonas aeruginosa [22]): 25 µg/mL (≈ 54.8 µM)
COc1ccc(C(=O)/C=C/c2ccc(OCc3nnc(-c4ccccc4)o3)c(OC)c2)cc1	15 mm	21 mm	12 mm	19 mm	12.5 µg/mL (≈ 28.3 µM)	6 µg/mL (≈ 13.6 µM)	14 mm	24 mm	17 mm	25 mm	23 mm	12.5 µg/mL (≈ 28.3 µM)	25 µg/mL (≈ 56.5 µM)	6 µg/mL (≈ 13.6 µM)	26 mm	25 µg/mL (≈ 56.5 µM)	12.5 µg/mL (≈ 28.3 µM)	25 µg/mL (≈ 56.5 µM)	12.5 µg/mL (≈ 28.3 µM)	18 mm	zone of inhibition at 100 µg/mL (Staphylococcus aureus [19]): 16 mm; MBC (Escherichia coli [20]): 25 µg/mL (≈ 56.5 µM); MIC (Escherichia coli [21]): 12.5 µg/mL (≈ 28.3 µM); MBC (Pseudomonas aeruginosa [22]): 50 µg/mL (≈ 113 µM)
